According to ChEMBL document CHEMBL4689842, “EUbOPEN Chemogenomics Library wave 1” (2021):

System: Fibroblast
Assay: Multiplex assay against human fibroblast
Format: toxicity, cell-based
In short: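 Values for tubulin, mitochondrial-mass and membrane-permeability phenotypes are per cents of cells with healthy nuclei. These cells were identified by CellPathfinder machine-learning gating of live cells that had been stained at seeding with Hoechst33342, BioTracker Green Microtubule Cytoskeleton Dye, MitoTracker Red and Annexin V Alexa Fluor 680 and imaged on a CQ1 microscope at 37°C and 5% CO2 after compound addition. The gating first set Hoechst high-intensity objects apart from normal cells, then split normal cells into healthy, pyknosed or fragmented nuclei, and pyknosed cells into mitotic or apoptotic.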

[1] = 12 h, 1 µM, compound concentration 1 uM, replicate 1
[2] = 12 h, 1 µM, compound concentration 1 uM, replicate 2
[3] = 12 h, 10 µM, compound concentration 10 uM, replicate 1
[4] = 12 h, 10 µM, compound concentration 10 uM, replicate 2
[5] = 24 h, 1 µM, compound concentration 1 uM, replicate 1
[6] = 24 h, 1 µM, compound concentration 1 uM, replicate 2
[7] = 24 h, 10 µM, compound concentration 10 uM, replicate 1
[8] = 24 h, 10 µM, compound concentration 10 uM, replicate 2

CCN(CC)CCCCNc1ncc2cc(-c3cc(OC)cc(OC)c3)c(NC(=O)NC(C)(C)C)nc2n1 [PD-173074]
Population Apoptotic (%) [1]: 61% | Population Fragmented Nuclei (%) [1]: 20% | Population Hoechst High Intensity Objects (%) [1]: 70% | Population Membrane Permeable-Phenotype (%) [1]: 2% | Population Mitotic Cells (%) [1]: 38% | Population Normal (%) [1]: 29% | Population Pyknosed Nuclei (%) [1]: 63% | Population Tubulin-Different-Phenotype (%) [1]: 8% | Total Cell Count [1]: 749 | Population Apoptotic (%) [2]: 67% | Population Fragmented Nuclei (%) [2]: 46% | Population Healthy Nuclei (%) [2]: 15% | Population Hoechst High Intensity Objects (%) [2]: 72% | Population Membrane Permeable-Phenotype (%) [2]: 13% | Population Mitochondria Different-Phenotype (%) [2]: 0% | Population Mitotic Cells (%) [2]: 32% | Population Normal (%) [2]: 27% | Population Pyknosed Nuclei (%) [2]: 38% | Population Tubulin-Different-Phenotype (%) [2]: 0% | Total Cell Count [2]: 352 | Population Apoptotic (%) [3]: 60% | Population Fragmented Nuclei (%) [3]: 44% | Population Healthy Nuclei (%) [3]: 34% | Population Hoechst High Intensity Objects (%) [3]: 57% | Population Membrane Permeable-Phenotype (%) [3]: 0% | Population Mitotic Cells (%) [3]: 39% | Population Normal (%) [3]: 42% | Population Pyknosed Nuclei (%) [3]: 20% | Population Tubulin-Different-Phenotype (%) [3]: 6% | Total Cell Count [3]: 786 | Population Apoptotic (%) [4]: 66% | Population Fragmented Nuclei (%) [4]: 54% | Population Healthy Nuclei (%) [4]: 32% | Population Hoechst High Intensity Objects (%) [4]: 61% | Population Membrane Permeable-Phenotype (%) [4]: 16% | Population Mitochondria Different-Phenotype (%) [4]: 4% | Population Mitotic Cells (%) [4]: 33% | Population Normal (%) [4]: 38% | Population Pyknosed Nuclei (%) [4]: 12% | Population Tubulin-Different-Phenotype (%) [4]: 8% | Total Cell Count [4]: 189 | Population Apoptotic (%) [5]: 59% | Population Fragmented Nuclei (%) [5]: 32% | Population Healthy Nuclei (%) [5]: 13% | Population Hoechst High Intensity Objects (%) [5]: 74% | Population Membrane Permeable-Phenotype (%) [5]: 0% | Population Mitotic Cells (%) [5]: 40% | Population Normal (%) [5]: 25% | Population Pyknosed Nuclei (%) [5]: 53% | Population Tubulin-Different-Phenotype (%) [5]: 9% | Total Cell Count [5]: 594 | Population Apoptotic (%) [6]: 62% | Population Fragmented Nuclei (%) [6]: 44% | Population Healthy Nuclei (%) [6]: 12% | Population Hoechst High Intensity Objects (%) [6]: 72% | Population Membrane Permeable-Phenotype (%) [6]: 16% | Population Mitochondria Different-Phenotype (%) [6]: 0% | Population Mitotic Cells (%) [6]: 37% | Population Normal (%) [6]: 27% | Population Pyknosed Nuclei (%) [6]: 43% | Population Tubulin-Different-Phenotype (%) [6]: 0% | Total Cell Count [6]: 339 | Population Apoptotic (%) [7]: 51% | Population Fragmented Nuclei (%) [7]: 42% | Population Healthy Nuclei (%) [7]: 39% | Population Membrane Permeable-Phenotype (%) [7]: 2% | Population Mitochondria Different-Phenotype (%) [7]: 0% | Population Mitotic Cells (%) [7]: 48% | Population Pyknosed Nuclei (%) [7]: 18% | Population Tubulin-Different-Phenotype (%) [7]: 5% | Total Cell Count [7]: 734 | Population Apoptotic (%) [8]: 60% | Population Fragmented Nuclei (%) [8]: 58% | Population Healthy Nuclei (%) [8]: 28% | Population Hoechst High Intensity Objects (%) [8]: 58% | Population Membrane Permeable-Phenotype (%) [8]: 28% | Population Mitochondria Different-Phenotype (%) [8]: 14% | Population Mitotic Cells (%) [8]: 40% | Population Normal (%) [8]: 41% | Population Pyknosed Nuclei (%) [8]: 13% | Population Tubulin-Different-Phenotype (%) [8]: 19% | Total Cell Count [8]: 177

Cc1nc(Nc2n[nH]c3c2CN(C(=O)N[C@H](CN(C)C)c2ccccc2)C3(C)C)c2sccc2n1 [PF-03758309]
Population Apoptotic (%) [1]: 82% | Population Fragmented Nuclei (%) [1]: 33% | Population Healthy Nuclei (%) [1]: 48% | Population Hoechst High Intensity Objects (%) [1]: 13% | Population Membrane Permeable-Phenotype (%) [1]: 6% | Population Mitochondria Different-Phenotype (%) [1]: 2% | Population Mitotic Cells (%) [1]: 17% | Population Normal (%) [1]: 86% | Population Pyknosed Nuclei (%) [1]: 18% | Population Tubulin-Different-Phenotype (%) [1]: 2% | Total Cell Count [1]: 216 | Population Apoptotic (%) [2]: 60% | Population Fragmented Nuclei (%) [2]: 54% | Population Healthy Nuclei (%) [2]: 37% | Population Hoechst High Intensity Objects (%) [2]: 28% | Population Membrane Permeable-Phenotype (%) [2]: 0% | Population Mitochondria Different-Phenotype (%) [2]: 13% | Population Mitotic Cells (%) [2]: 40% | Population Normal (%) [2]: 71% | Population Pyknosed Nuclei (%) [2]: 8% | Population Tubulin-Different-Phenotype (%) [2]: 13% | Total Cell Count [2]: 83 | Population Apoptotic (%) [3]: 62% | Population Fragmented Nuclei (%) [3]: 35% | Population Healthy Nuclei (%) [3]: 51% | Population Hoechst High Intensity Objects (%) [3]: 11% | Population Membrane Permeable-Phenotype (%) [3]: 9% | Population Mitochondria Different-Phenotype (%) [3]: 10% | Population Mitotic Cells (%) [3]: 37% | Population Normal (%) [3]: 88% | Population Pyknosed Nuclei (%) [3]: 12% | Population Tubulin-Different-Phenotype (%) [3]: 32% | Total Cell Count [3]: 240 | Population Apoptotic (%) [4]: 40% | Population Fragmented Nuclei (%) [4]: 57% | Population Healthy Nuclei (%) [4]: 25% | Population Hoechst High Intensity Objects (%) [4]: 39% | Population Membrane Permeable-Phenotype (%) [4]: 0% | Population Mitochondria Different-Phenotype (%) [4]: 20% | Population Mitotic Cells (%) [4]: 60% | Population Normal (%) [4]: 60% | Population Pyknosed Nuclei (%) [4]: 16% | Population Tubulin-Different-Phenotype (%) [4]: 33% | Total Cell Count [4]: 98 | Population Apoptotic (%) [5]: 70% | Population Fragmented Nuclei (%) [5]: 25% | Population Healthy Nuclei (%) [5]: 53% | Population Hoechst High Intensity Objects (%) [5]: 16% | Population Membrane Permeable-Phenotype (%) [5]: 7% | Population Mitochondria Different-Phenotype (%) [5]: 8% | Population Mitotic Cells (%) [5]: 29% | Population Normal (%) [5]: 83% | Population Pyknosed Nuclei (%) [5]: 20% | Population Tubulin-Different-Phenotype (%) [5]: 7% | Total Cell Count [5]: 181 | Population Apoptotic (%) [6]: 75% | Population Fragmented Nuclei (%) [6]: 59% | Population Healthy Nuclei (%) [6]: 33% | Population Hoechst High Intensity Objects (%) [6]: 28% | Population Membrane Permeable-Phenotype (%) [6]: 0% | Population Mitochondria Different-Phenotype (%) [6]: 10% | Population Mitotic Cells (%) [6]: 25% | Population Normal (%) [6]: 71% | Population Pyknosed Nuclei (%) [6]: 6% | Population Tubulin-Different-Phenotype (%) [6]: 0% | Total Cell Count [6]: 82 | Population Apoptotic (%) [7]: 67% | Population Fragmented Nuclei (%) [7]: 30% | Population Healthy Nuclei (%) [7]: 54% | Population Hoechst High Intensity Objects (%) [7]: 20% | Population Membrane Permeable-Phenotype (%) [7]: 15% | Population Mitochondria Different-Phenotype (%) [7]: 6% | Population Mitotic Cells (%) [7]: 32% | Population Normal (%) [7]: 79% | Population Pyknosed Nuclei (%) [7]: 15% | Population Tubulin-Different-Phenotype (%) [7]: 40% | Total Cell Count [7]: 254 | Population Apoptotic (%) [8]: 100% | Population Fragmented Nuclei (%) [8]: 48% | Population Healthy Nuclei (%) [8]: 45% | Population Hoechst High Intensity Objects (%) [8]: 34% | Population Membrane Permeable-Phenotype (%) [8]: 11% | Population Mitochondria Different-Phenotype (%) [8]: 22% | Population Mitotic Cells (%) [8]: 0% | Population Normal (%) [8]: 65% | Population Pyknosed Nuclei (%) [8]: 6% | Population Tubulin-Different-Phenotype (%) [8]: 44% | Total Cell Count [8]: 92
